# In PubChem BioAssay AID1040 (The Scripps Research Institute Molecular Screening Center, 2008):
# The campaign covered roughly 200,000 compounds. About 2,000 (1%) were called active. This excerpt belongs to a sample that is enriched for actives. Values without a mark were called inactive.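 Rule for the calls: active = inhibition above the campaign mean inhibition of all tested compounds plus 3 SD (cut at about 20% in these data); inactive = the rest.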
# Molecular target: Neuropeptide Y receptor type 1 (Homo sapiens) (UniProt P25929)
# Sequence (P25929 whole entry, looked up): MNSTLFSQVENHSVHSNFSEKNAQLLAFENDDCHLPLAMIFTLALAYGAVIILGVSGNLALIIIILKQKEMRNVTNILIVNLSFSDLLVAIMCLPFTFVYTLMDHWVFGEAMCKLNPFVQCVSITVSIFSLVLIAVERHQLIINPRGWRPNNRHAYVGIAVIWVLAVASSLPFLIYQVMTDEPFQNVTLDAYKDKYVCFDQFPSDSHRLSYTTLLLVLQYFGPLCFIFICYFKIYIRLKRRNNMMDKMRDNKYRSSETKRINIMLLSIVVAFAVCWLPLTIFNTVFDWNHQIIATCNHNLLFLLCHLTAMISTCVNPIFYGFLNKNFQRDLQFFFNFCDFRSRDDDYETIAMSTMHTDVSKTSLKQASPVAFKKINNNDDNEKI
# Assay: blockers of human neuropeptide Y Y1 receptor – cell-based, primary screen (AID 1040);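 note: 0% = DMSO wells given NPY plus isoproterenol and 100% = isoproterenol alone without NPY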
# Details: HEK293-CNG Y1 cells, membrane potential fluorescence; at 3.6 µM; hits give high values; NPY at EC95, then isoproterenol
# In short: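 Material: Y1- and CNG-channel-expressing HEK293 cells / Probe or stimulus: NPY 25 nM then isoproterenol 1 µM plus Ro 20-1724 25 µM / Doses: 3.6 µM single dose, DMSO 0.4% / Schedule: compound incubation 1 h at room temperature, readout 45 min post-stimulation / Signal: membrane potential fluorescence / Benchmarks: isoproterenol-only wells as full block versus NPY-plus-isoproterenol wells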
row,Compound,inhibition
1,COc1ccc2nc(Nc3nc4ccc(NC(C)=O)cc4s3)sc2c1,-4.47%
2,Cc1cc(N2CCN(C)CC2)nc2ccc(NC(=S)N3CCOCC3)cc12,6.76%
3,COc1cccc(CNCCc2c[nH]c3ccccc23)c1OCc1ccccc1F,21.9% (active)
4,CC(NC(=O)COC(=O)C1CCN(S(=O)(=O)c2ccccc2C(F)(F)F)CC1)c1ccccc1 (configuration not stated),-0.58%
5,CCC/C=C(\CCC)C(NC(=O)Cc1ccccc1)c1ccc(C(=O)OC)cc1 (configuration not stated),26.8% (active)
6,COc1ccc(C(C[N+](=O)[O-])n2nc(C)cc2C)cc1 (configuration not stated),-2.49%
7,COC(=O)C(C(=O)Nc1cccc(Cl)c1C)C1CCCC1 (configuration not stated),5.62%
8,O=C(O)CCCCOn1ccnc1,4.94%
9,CCC(=O)c1ccc(N2CCN(C(=O)c3cc([N+](=O)[O-])ccc3F)CC2)c(F)c1,-2.39%
10,COC(=O)CSc1nc(C2CC2)nc2ccccc12,3.03%
11,c1ccc(-c2nnc(N3CCOCC3)c3ccccc23)cc1,-0.9%
12,Cc1ccc(C(=O)N2CCCC(c3ccccc3)=N2)cc1,0.71%
13,COc1ccc(N2CCN(C(c3cc4ccc(C)cc4[nH]c3=O)c3nnnn3C3CCCC3)CC2)cc1 (configuration not stated),0.99%
14,COc1cc(CNC2CCCCC2)c(Br)cc1OC1CCCC1,-5.34%
15,CN(C)CCCO/N=C(\c1ccccc1)c1ccncc1,-1.1%
16,CC(=O)Nc1ccc(NC(=O)C(C)OC(=O)c2ccccc2C(=O)c2ccc(Cl)c([N+](=O)[O-])c2)cc1 (configuration not stated),0.15%
17,O=S(=O)(NCCSc1ccccn1)c1ccc(Cl)cc1,7.92%
18,COC(=O)COc1cccc2c(=O)n(CC(=O)NCCc3ccc(OC)c(OC)c3)ccc12,-1.97%
19,COc1ccc2nc(SCc3ccccc3)nc(C)c2c1,4.78%
20,Cc1ccsc1C(C(=O)NC1CCCCC1)N(C(=O)Cc1cccs1)C1CC1 (configuration not stated),4.38%
21,COc1cc(NC(=S)N2CCCC(C)C2)cc(OC)c1OC (configuration not stated),-1.31%
22,Cc1c(Cl)c([N+](=O)[O-])nn1CCCC(=O)NC(C)c1ccccc1 (configuration not stated),1.69%
23,CCCOc1ccc2c3c(c(=O)oc2c1OCCC)CCC3,21.1% (active)
24,Cc1ccc2cc(CN(c3ccc(C)c(C)c3)S(C)(=O)=O)c(=O)[nH]c2c1,-0.43%
25,O=C(COC(=O)c1cnc(Cl)c(Cl)c1)NCc1ccco1,1.45%

row,Compound,inhibition
1,CCS(=O)(=O)n1nc(-c2ccccc2)nc1SCc1ccccc1,28.2% (active)
2,O=C(Nc1ccccc1N1CCN(c2ccccc2)CC1)c1cccc(F)c1,44.1% (active)
3,O=C(Nc1ccc(F)cc1)N1CCCC(c2nc3c(nnn3Cc3ccccc3Cl)c(=O)[nH]2)C1 (configuration not stated),-6.56%
4,Cc1cc(C)nc(SC2CCCCC2NS(=O)(=O)c2ccc(Cl)cc2)n1 (configuration not stated),4.03%
5,OCC1(CCc2ccccc2)CCN(Cc2ccc3nsnc3c2)CC1,22.8% (active)
6,Cc1cccc(OCCC(=O)Nc2cc(S(=O)(=O)N3CCCCC3)ccc2N2CCOCC2)c1,2.92%
7,COc1ccc(CN(CC(=O)NC2CCCC2)C(=O)CCC(=O)Nc2cc(C)on2)cc1,1.61%
8,O=C(c1cccc(C(=O)N2CCc3ccccc32)n1)N1CCc2ccccc21,10.5%
9,COCCCNC(=S)N1CCCC(c2nc3cc(C)c(C)cc3[nH]2)C1 (configuration not stated),-0.11%
10,O=C(NCc1ccccn1)c1cc(-c2ccccc2Cl)on1,9.55%
11,Nc1ccc(Cl)c(S(=O)(=O)Nc2ccccc2Cl)c1,-0.95%
12,COc1ccc(N2CCN(CCCNC(=O)C3CCN(S(=O)(=O)N4CCOCC4)CC3)CC2)cc1,-2.61%
13,O=C(CCC(=O)OCc1ccc(Cl)cc1)Nc1ccccc1,-2.82%
14,CCOC(=O)C1CCCN(C(=O)c2cccc(S(=O)(=O)N3CCOCC3)c2)C1 (configuration not stated),-0.08%
15,COc1ccc2c(c1)C(C)=CC(C)(C)N2C(=O)Nc1ccccc1,13.7%
16,O=C(CN1CCN(C(=O)c2ccco2)CC1)Nc1ccc2c(c1)OCO2,0.97%
17,CCN(CCCNC(=O)CSc1cc(=O)n(C)c2cc(Cl)ccc12)Cc1ccccc1,1.58%
18,COc1cc(NC(=O)c2cc([N+](=O)[O-])ccc2Br)ccc1NC(=O)c1ccco1,30.1% (active)
19,CC1CN(CCCOc2ccccc2-c2ccccc2)CC(C)O1 (configuration not stated),24.5% (active)
20,CN1CCN(CCCCOc2ccccc2-c2ccccc2)CC1,12.9%
21,Cc1ccc(C(C(=O)NCc2ccco2)N(CC2CCCO2)C(=O)Cn2nnc3ccccc32)cc1 (configuration not stated),2.99%
22,COc1ccc(OC)c(NC(=O)CN(Cc2ccc(Cl)cc2)S(C)(=O)=O)c1,-0.76%
23,CC(=O)Oc1ccccc1C1=NN(C(C)=O)C(c2ccccc2)C1 (configuration not stated),1.31%
24,Cc1nc(Nc2ccc(S(=O)(=O)N3CCCC3)cc2)c2nnn(Cc3ccccc3)c2n1,-11%
25,Cc1ccsc1C(=O)N/N=C/c1ccc([N+](=O)[O-])cc1,2.54%

row,Compound,inhibition
1,O=C(CN1CCN(c2ccc(O)cc2)CC1)NC1CCCc2ccccc21 (configuration not stated),4.77%
2,Cc1cccc(NC(=S)NCCN(C2CCCCC2)C2CCCC2)c1,21.2% (active)
3,CCS(=O)(=O)Nc1ccc(C2=NN(C(C)=O)C(c3cccs3)C2)cc1 (configuration not stated),-0.01%
4,COC(=O)c1nc2n(n1)C(c1ccc([N+](=O)[O-])cc1)C(C(=O)Nc1ccc(Cl)cc1)=C(C)N2 (configuration not stated),-1.89%
5,O=c1oc2c(CN3CCCCC3)c(O)ccc2c2c1CCCCC2,6.84%
6,CCN1CCN(c2ccc([N+](=O)[O-])cc2C(=O)c2ccc(Cl)cc2)CC1,36.6% (active)
7,O=C(/C=C\c1cn(-c2ccccc2)nc1-c1cccs1)N1CCOCC1,4.67%
8,Cc1ccc(CNC(=O)C2CCCN(S(C)(=O)=O)C2)cc1 (configuration not stated),0.15%
9,Cc1ccc(S(=O)(=O)CC(=O)Nc2c(C)n(C)n(-c3ccccc3)c2=O)cc1,1%
10,OC(COCC1COc2ccccc2O1)CN1CCN(c2ccc(F)cc2)CC1 (configuration not stated),-9.16%
11,NC(=O)c1ccc(NC(=O)COC(=O)C(Cc2ccccc2)NC(=O)c2ccccc2)cc1 (configuration not stated),4.77%
12,CCOC(=O)c1c(NC(=O)C2CC=CCC2C(=O)O)sc(C)c1CC (configuration not stated),6.42%
13,COCCNC(=O)C(c1ccc(C)o1)N(Cc1ccccc1)C(=O)Cn1nnc2ccccc21 (configuration not stated),7.77%
14,CCC(=O)Nc1sc(C(=O)Nc2ccccc2)c(C)c1C(=O)OC,7.74%
15,COc1ccc(CN(C)C(=S)Nc2ccc(Cl)cc2Cl)cc1,3.26%
16,O=S(=O)(Nc1ccc2cn[nH]c2c1)c1ccccc1,-1.06%
17,Cc1ccc(S(=O)(=O)NCCSc2ccccc2)cc1[N+](=O)[O-],20.1%
18,COc1ccc(C2Nc3ccccc3C(=O)N2c2ccc(Cl)cc2)cc1Cn1cc([N+](=O)[O-])cn1 (configuration not stated),3.97%
19,CCOC(=O)N1CCN(S(=O)(=O)c2ccc(C(=O)Nc3ccc(F)cc3F)cc2)CC1,30.3% (active)
20,Cc1coc(C)c1C(=O)CC1(O)C(=O)N(C)c2ccc(Cl)cc21 (configuration not stated),1.88%
21,Cc1nn(CC(=O)Nc2ccc(C#N)cc2)c(C)c1[N+](=O)[O-],-0.39%
22,CC(Nc1nc(N2CCOCC2)nc2ccccc12)c1ccccc1 (configuration not stated),8.28%
23,COC(=O)c1c(NC(=O)COC(=O)[C@@H](NS(=O)(=O)c2ccccc2)C(C)C)sc2c1CCC2,10.2%
24,COc1ccccc1NC(=O)CCCc1c[nH]c2ccccc12,11.1%
25,COc1ccccc1N(C(=O)Cn1nnc2ccccc21)C(C(=O)NCc1ccco1)c1ccc(C)o1 (configuration not stated),21.5% (active)

row,Compound,inhibition
1,O=C(NCCNc1ccc([N+](=O)[O-])cc1)c1cccc2c(Br)cccc12,10.2%
2,N#Cc1ccc(N2Cc3ccccc3/C2=N/C(=O)Nc2ccc(Cl)cc2)cc1,-0.16%
3,COC(=O)c1ccc(COC(=O)c2cnccn2)cc1,-0.5%
4,O=C(c1ccc(Cl)cc1)c1ccc(OCC(O)CN2CCCCC2)cc1 (configuration not stated),6.02%
5,Cc1cc(C)c(OCCN2CC(C)OC(C)C2)c(Br)c1 (configuration not stated),9.03%
6,Cc1cc2nc(-c3ccc(NC(=O)c4cccnc4)cc3)oc2cc1C,29.8% (active)
7,Cn1c(=O)c2c(ncn2CCc2ccccc2)n(C)c1=O,-0.86%
8,CC(=O)Nc1nonc1-c1nc2ccccc2n1Cc1ccccn1,1.23%
9,Cc1ccc(/C=N/NC(=O)COc2ccccc2-c2ccccc2)cc1,22.8% (active)
10,Cc1ccc2nc(-c3ccc(NC(=O)c4cccnc4)cc3)oc2c1,-0.59%
11,O=C(CSc1nnnn1C1CCCC1)Nc1ccc2c(c1)OCCO2,22.9% (active)
12,Cc1ccc(Cn2c(NC(=O)c3ccco3)nc3ccccc32)cc1,24.1% (active)
13,c1ccc(-c2cc(N3CCCCC3)c3ccccc3n2)cc1,15.9%
14,O=[N+]([O-])c1ccc(N2CCN(S(=O)(=O)c3ccccc3)CC2)cc1N1CCc2ccccc2C1,4.34%
15,CCOc1cccc(SCc2noc(C(=O)NC(C)C)c2C(=O)O)c1,11%
16,COc1ccc(CC(=O)Nc2ccccc2NC(=O)c2ccco2)cc1OC,0.93%
17,O=C(CSc1cccc[n+]1[O-])c1ccc(Cl)cc1,0.77%
18,COc1ccc(C(=O)Nc2ccc(F)cc2F)cc1,6.11%
19,O=c1[nH]c2ccccc2s1,1.2%
20,CCCc1ccc(OCC(=O)NNC(=S)NC(=O)c2ccco2)cc1,10.6%
21,C/C(=C\c1ccccc1)C1NC(=O)c2c(sc3c2CCCC3)N1 (configuration not stated),-4.04%
22,Cn1cnnc1SCC(=O)NNC(=O)COc1ccc(Br)cc1,10.5%
